This is an account of results in publication PMC4198695 (Neoplasia (New York, N.Y.), 2014).

One may read the IC50 as the concentration at which inhibition is half-maximal.

One series concerns U87 glioblastoma cells. Description: MTT toxicity assay, U87. The settings on record: Homo sapiens, 168 h, read-out: IC50 (MTT assay), U87, 7 days incubation. The class given is cell-based. The gist of the method:
(§1)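 U87 (2.5 × 10^3) or U251 (5 × 10^3) cells per well were incubated 24 h at 37 °C. Medium was then replaced with test compound at 100, 33, 10, 3.3, 1, 0.3, 0.1 and 0.03 μM, in triplicate, for 7 days at 37 °C. Cells received 10% MTT in medium for 4 h, then solubilization solution. Absorbance was read at 570 nm with 690 nm background, and percent survival calculated versus control wells.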
For orientation: Formazan colour is commonly taken as a measure of viable cells.

In the next series the test system is U251 glioblastoma cells. Description: MTT toxicity assay, U251. The settings on record: Homo sapiens, U-251, 168 h, read-out: IC50 (MTT assay), U251, 7 days incubation. Format: cell-based. The gist of the method: as §1
The subject of a further series is U87 cells. The series is described as follows: Clonogenic proliferation assay, U87. The class given is cell-based, human. The settings on record: U87, 10 μM for 24 h, then 14 days drug-free. Put shortly:
(§2)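 Cells were seeded in 6-well plates in 6 replicates: U87 at 5 × 10^2 cells/well, U251 at 1 × 10^3 cells/well. After 24 h at 37 °C they were exposed to 10 μM test compound or drug-free medium for 24 h. Cells were then PBS-washed and grown 14 days drug-free, stained with 0.5% crystal violet for 30 min, and colonies counted. Survival was normalized to drug-free control.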

The subject of a further series is U251 cells. The series is described as follows: Clonogenic proliferation assay, U251. Format: cell-based, human. Particulars: U251, 10 μM for 24 h, then 14 days drug-free. Put shortly:
as §2

The conditions of series [1]: humans, twice daily; cited from earlier work.

In the case of `O=C(c1cc(Cc2n[nH]c(=O)c3ccccc23)ccc1F)N1CCN(C(=O)C2CC2)CC1` [Olaparib, 4-[3-(4-cyclopropanecarbonylpiperazine-1-carbonyl)-4-fluorobenzyl]-2H-phthalazin-1-one], the IC50 in the series with U87 glioblastoma cells amounted to 23.8 ± 1.3 µM; in the series with U251 glioblastoma cells, 5.5 ± 1.2 µM. In the series with U87 cells, the “decrease in number of surviving colonies” value was 20-30%. Further, the “cell survival rate normalized to control” value with U251 cells is 46.9%. Also, the maximum tolerated dose in series [1] was 400 mg.
